# Reference: publication PMC11962346 (Chemistry (Weinheim an Der Bergstrasse, Germany), 2025)
# *1 amine or outer side, *2 acyl side, *3 side chain or, on linkers, in order; H or OH if unused. Where a SMILES comes first, the peptide text is derived from it. Bridges are numbered along the chain shown (N, C = ends). The star is where a group is joined. X1 = CC(C)C[C@@H](CNC(=O)N1C[C@@H](SCCCCCC[*:1])C[C@H]1C(N)=O)NC(=O)NC[C@H](CC(C)C)N[*:2]; X4 = CC(C)C[C@@H](CNC(=O)N1CCC[C@H]1C(N)=O)NC(=O)NC[C@H](CC(C)C)N*; X2 = CC(C)C[C@@H](CNC(=O)N[C@@H](C)CNC(=O)N1CCC[C@H]1C(N)=O)N*
# Columns and labels:
# p53‐hDM2 interaction = p53‐hDM2 interaction (Homo sapiens, UniProt Q00987); test: TR-FRET; format: binding; conditions: for IC50: IC50±SEM hDM2, 9-point curves in duplicates; for inhibition at 0.1 µM: read-out: Inhibition at 100 nM (%) hDM2
# p53‐hDMX interaction = target: T1, p53‐hDMX interaction (Homo sapiens, UniProt O15151); test: TR-FRET; format: binding; conditions: for IC50: IC50±SEM hDMX, 9-point curves in duplicates; for inhibition at 0.1 µM: read-out: Inhibition at 100 nM (%) hDMX
# T1 sequence (O15151 1-490): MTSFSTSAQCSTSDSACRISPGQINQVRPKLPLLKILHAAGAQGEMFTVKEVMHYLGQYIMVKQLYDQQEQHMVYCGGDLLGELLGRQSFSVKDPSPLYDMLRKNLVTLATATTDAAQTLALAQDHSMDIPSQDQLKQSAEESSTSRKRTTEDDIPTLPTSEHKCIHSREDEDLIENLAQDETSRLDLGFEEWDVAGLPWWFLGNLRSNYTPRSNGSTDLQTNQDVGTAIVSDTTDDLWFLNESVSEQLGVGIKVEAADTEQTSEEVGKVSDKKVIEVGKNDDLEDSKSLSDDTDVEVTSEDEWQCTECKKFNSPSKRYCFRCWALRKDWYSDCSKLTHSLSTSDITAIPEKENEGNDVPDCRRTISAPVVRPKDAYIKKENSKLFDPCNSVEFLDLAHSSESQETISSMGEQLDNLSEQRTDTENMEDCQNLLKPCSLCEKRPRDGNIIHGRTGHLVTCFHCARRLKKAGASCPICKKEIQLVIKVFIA
# HCT116 cells [1] = test: RT-qPCR of p53 target genes p21 and hDM2; format: cell-based, human; conditions: 6 hours treatment, n=3
# p53wt HCT116 cells = test: Western blot of p53 protein levels; format: cell-based, human; conditions: 6 hours treatment, 0.1 to 40 µM
# Summary of the method: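 p53wt HCT116 cells in exponential growth, seeded one day ahead, were exposed to test compound for 6 h without serum, then lysed in RIPA. SDS-PAGE, wet transfer to nitrocellulose, 5% BSA/TBS-T block 1 h RT. Anti-p53 and anti-GAPDH overnight at 4 °C, infrared anti-mouse secondary 1.5 h RT. Positive control was a reference hDM2 inhibitor. Three independent biological replicates.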
# HCT116 cells [2] = test: MTS cell viability assay; format: cell-based, human; conditions: 3 days of incubation
# Summary of the method: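 HCT116 cells (passages 47–50; DMEM, 10% heat-inactivated FCS, 37 °C, 5% CO₂) seeded at 3×10³ cells/well with test compound at various concentrations in serum-free medium for 8 h. Serum (10%) then added for 64 h more. MTS reagent added, absorbance read at 490 nm, % viability taken versus untreated cells. Two independent experiments, three technical replicates each.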
# p53‐hDM2 interaction, sequence (Q00987 whole entry): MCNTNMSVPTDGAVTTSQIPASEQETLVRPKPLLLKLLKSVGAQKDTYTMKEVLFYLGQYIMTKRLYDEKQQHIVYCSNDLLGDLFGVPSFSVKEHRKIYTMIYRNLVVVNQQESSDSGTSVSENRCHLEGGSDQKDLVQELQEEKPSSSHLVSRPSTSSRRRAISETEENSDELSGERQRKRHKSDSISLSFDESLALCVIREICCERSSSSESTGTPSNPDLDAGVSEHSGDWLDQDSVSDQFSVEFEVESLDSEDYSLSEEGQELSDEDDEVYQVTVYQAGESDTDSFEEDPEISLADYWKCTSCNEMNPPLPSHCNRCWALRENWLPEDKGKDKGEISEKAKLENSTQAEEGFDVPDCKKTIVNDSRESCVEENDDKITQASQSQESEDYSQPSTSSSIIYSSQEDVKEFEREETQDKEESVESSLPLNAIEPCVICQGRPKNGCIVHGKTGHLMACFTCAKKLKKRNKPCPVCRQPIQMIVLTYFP
SMILES,IC50 (p53‐hDM2 interaction),inhibition at 0.1 µM (p53‐hDM2 interaction),IC50 (p53‐hDMX interaction),inhibition at 0.1 µM (p53‐hDMX interaction),mRNA of target genes p21 and hDM2 (RT-qPCR) (HCT116 cells [1]),p53 protein levels (western blot) (p53wt HCT116 cells),viability of p53wt HCT116 cells (in words) (HCT116 cells [2])
CC(C)C[C@@H](CNC(=O)N[C@@H](C)CNC(=O)N1CCC[C@H]1C(N)=O)NC(=O)[C@H](C)NC(=O)[C@H](Cc1c[nH]c2ccccc12)NC(=O)[C@H](Cc1ccc(O)cc1)NC(=O)[C@H](CCC(=O)O)NC(=O)[C@H](C)NC(=O)[C@H](Cc1ccccc1)NC(=O)[C@H](CO)NC(=O)[C@@H](N)[C@@H](C)O [Compound 3] (H-TSFAEYWA-X2),54 ± 17 nM,43%,247 ± 42 nM,19%,–,–,–
CC(C)C[C@@H](CNC(=O)N1CCC[C@H]1C(N)=O)NC(=O)NC[C@H](CC(C)C)NC(=O)[C@H](C)NC(=O)[C@H](Cc1c[nH]c2ccccc12)NC(=O)[C@H](Cc1ccc(O)cc1)NC(=O)[C@H](CCC(=O)O)NC(=O)[C@H](C)NC(=O)[C@H](Cc1ccccc1)NC(=O)[C@H](CO)NC(=O)[C@@H](N)[C@@H](C)O [Compound 4] (H-TSFAEYWA-X4),6.13 ± 0.08 nM,99%,115 ± 5 nM,46%,–,–,–
CC(C)C[C@H]1CNC(=O)N2C[C@H](C[C@H]2C(N)=O)SCCCCCCSC[C@H](NC(=O)[C@H](Cc2ccccc2)NC(=O)[C@H](CO)NC(=O)[C@@H](N)[C@@H](C)O)C(=O)N[C@@H](CCC(=O)O)C(=O)N[C@@H](Cc2ccc(O)cc2)C(=O)N[C@@H](Cc2c[nH]c3ccccc23)C(=O)N[C@@H](C)C(=O)N[C@@H](CC(C)C)CNC(=O)N1 [Compound 8 a] (H-TSFCEYWA; linker 4-C via X1),1.91 ± 0.05 nM,99%,75 ± 4 nM,66%,–,–,–
CC(=O)N[C@@H](CCCCN)C(=O)N[C@H](C(=O)N[C@@H](Cc1ccccc1)C(=O)N[C@H]1CSCCCCCCS[C@H]2C[C@@H](C(N)=O)N(C2)C(=O)NC[C@H](CC(C)C)NC(=O)NC[C@H](CC(C)C)NC(=O)[C@H](C)NC(=O)[C@H](Cc2c[nH]c3ccccc23)NC(=O)[C@H](Cc2ccc(O)cc2)NC(=O)[C@H](CCC(=O)O)NC1=O)[C@@H](C)O [Compound 10 a] (Ac-KTFCEYWA; linker 4-C via X1),3 ± 0.1 nM,–,63 ± 12 nM,–,dose‐dependent induction of mRNA of target genes p21 and hDM2,dose‐dependent increase of p53 levels,effective in reducing the viability of p53wt HCT116 cells in a concentration‐dependent manner
